Values after ≈ are worked out from the molar mass of the structure shown.
The compounds below were run on Mycobacterium tuberculosis variant bovis BCG (assay: Antimycobacterial activity against Mycobacterium bovis BCG Pasteur after 6 days by microdilution resazurin assay). Settings: 144 h.
Type: functional
Outline: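 Microdilution resazurin assay with M. bovis BCG inoculum grown in Dubos medium with 10% ADC. Drugs (DMSO stocks of 50 mg/mL) are twofold serially diluted in 96-well plates, with DMSO and isoniazid controls, then incubated at 37 °C. Resazurin (0.01% w/v) is added and incubation continues 24 h. MIC95 is the amount giving >95% growth inhibition, in µg/mL. Duplicate runs in two independent experiments.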
`CC1(C)CCc2c(ccc3oc(-c4cccnc4)c(CCCO)c23)O1` was tested, and the MIC95 was 6.2 µg/mL (≈ 18.4 µM). `Cc1c2c(c3cc(-c4cnccn4)oc3c1C)CCC(C)(C)O2` was tested, and the MIC95 was 25 µg/mL (≈ 81.1 µM). With `Cc1c2c(c3cc(CCc4cccnc4)oc3c1C)CCC(C)(C)O2` the MIC95 was 3.1 µg/mL (≈ 9.24 µM). `Cc1c2c(c3cc(-c4cccnc4)oc3c1C)CCC(C)(C)O2` showed an MIC95 of 3.1 µg/mL (≈ 10.1 µM). Compound `COC(=N)c1ccc(-c2cc3c4c(c(C)c(C)c3o2)OC(C)(C)CC4)cn1` has an MIC95 of 6.2 µg/mL (≈ 17 µM). In the case of `Cc1c2c(c3cc(-c4ccc[n+]([O-])c4)oc3c1C)CCC(C)(C)O2`, the MIC95 is reported as 12.5 µg/mL (≈ 38.7 µM). In the case of `Cc1c2c(c3cc(CCC(=O)N4CCOCC4)oc3c1C)CCC(C)(C)O2`, the MIC95 is reported as > 100 µg/mL. For `Cc1c2c(c3cc(/C=C/c4cccnc4)oc3c1C)CCC(C)(C)O2`, the MIC95 was 6.2 µg/mL (≈ 18.6 µM). `CC(=O)OCc1cc2c3c(c(C)c(C)c2o1)OC(C)(C)CC3` was tested, and the MIC95 was > 100 µg/mL. `Cc1c2c(c3cc(-c4ccccn4)oc3c1C)CCC(C)(C)O2` was tested, and the MIC95 was > 100 µg/mL. In the case of `Cc1c2c(c3cc(-c4ccc(Cl)nc4)oc3c1C)CCC(C)(C)O2`, the MIC95 is reported as > 100 µg/mL. In the case of `Cc1c2c(c3cc(Cc4cccs4)oc3c1C)CCC(C)(C)O2`, the MIC95 is reported as > 100 µg/mL. In the case of `Cc1c2c(c3cc(-c4ccc(-c5nn[nH]n5)nc4)oc3c1C)CCC(C)(C)O2`, the MIC95 is reported as 25 µg/mL (≈ 66.6 µM). With `Cc1c2c(c3cc(-c4cccs4)oc3c1C)CCC(C)(C)O2` the MIC95 was > 100 µg/mL. `CC1(C)CCc2c(ccc3oc(-c4ccncc4)c(CCCO)c23)O1` was tested, and the MIC95 was 12.5 µg/mL (≈ 37 µM). `CC1(C)C=Cc2c(ccc3oc(-c4ccncc4)cc23)O1` was tested, and the MIC95 was 6.2 µg/mL (≈ 22.4 µM). With `Cc1c2c(c3cc(-c4ccncc4)oc3c1C)CCC(C)(C)O2` the MIC95 was 3.1 µg/mL (≈ 10.1 µM). Compound `Cc1c2c(c3cc(Cc4cccnc4)oc3c1C)CCC(C)(C)O2` has an MIC95 of 6.2 µg/mL (≈ 19.3 µM). With `NNC(=O)c1ccncc1` [ISONIAZID] the MIC95 was 0.4 µg/mL (≈ 2.92 µM). `Cc1c2c(c3cc(-c4ccc(NCCCN(C)C)nc4)oc3c1C)CCC(C)(C)O2` showed an MIC95 of 6.2 µg/mL (≈ 15.2 µM). For `Cc1c(-c2ccncc2)oc2ccc3c(c12)C=CC(C)(C)O3`, the MIC95 was 6.2 µg/mL (≈ 21.3 µM). In the case of `Cc1c2c(c3cc(Cc4ccc(Cl)cc4)oc3c1C)CCC(C)(C)O2`, the MIC95 is reported as > 100 µg/mL.
